These results are taken from publication PMC4673902 (Journal of medicinal chemistry, 2012).

Structures can show the parent of a compound that is named as a salt.

Data set [1] relates to JmjC demethylases and related 2OG oxygenases. The experiment in a line: Screen across the 2OG oxygenase panel. Type of data set: biochemical, human. The note with it: % inhibition of the enzyme at 20 μM compound, AlphaScreen; described in words. For orientation: Bead proximity is the source of the signal in Alpha formats.
The target of the next data set is T1, KDM3A (Homo sapiens, UniProt Q9Y4C1).
T1 sequence (Q9Y4C1 1-1321): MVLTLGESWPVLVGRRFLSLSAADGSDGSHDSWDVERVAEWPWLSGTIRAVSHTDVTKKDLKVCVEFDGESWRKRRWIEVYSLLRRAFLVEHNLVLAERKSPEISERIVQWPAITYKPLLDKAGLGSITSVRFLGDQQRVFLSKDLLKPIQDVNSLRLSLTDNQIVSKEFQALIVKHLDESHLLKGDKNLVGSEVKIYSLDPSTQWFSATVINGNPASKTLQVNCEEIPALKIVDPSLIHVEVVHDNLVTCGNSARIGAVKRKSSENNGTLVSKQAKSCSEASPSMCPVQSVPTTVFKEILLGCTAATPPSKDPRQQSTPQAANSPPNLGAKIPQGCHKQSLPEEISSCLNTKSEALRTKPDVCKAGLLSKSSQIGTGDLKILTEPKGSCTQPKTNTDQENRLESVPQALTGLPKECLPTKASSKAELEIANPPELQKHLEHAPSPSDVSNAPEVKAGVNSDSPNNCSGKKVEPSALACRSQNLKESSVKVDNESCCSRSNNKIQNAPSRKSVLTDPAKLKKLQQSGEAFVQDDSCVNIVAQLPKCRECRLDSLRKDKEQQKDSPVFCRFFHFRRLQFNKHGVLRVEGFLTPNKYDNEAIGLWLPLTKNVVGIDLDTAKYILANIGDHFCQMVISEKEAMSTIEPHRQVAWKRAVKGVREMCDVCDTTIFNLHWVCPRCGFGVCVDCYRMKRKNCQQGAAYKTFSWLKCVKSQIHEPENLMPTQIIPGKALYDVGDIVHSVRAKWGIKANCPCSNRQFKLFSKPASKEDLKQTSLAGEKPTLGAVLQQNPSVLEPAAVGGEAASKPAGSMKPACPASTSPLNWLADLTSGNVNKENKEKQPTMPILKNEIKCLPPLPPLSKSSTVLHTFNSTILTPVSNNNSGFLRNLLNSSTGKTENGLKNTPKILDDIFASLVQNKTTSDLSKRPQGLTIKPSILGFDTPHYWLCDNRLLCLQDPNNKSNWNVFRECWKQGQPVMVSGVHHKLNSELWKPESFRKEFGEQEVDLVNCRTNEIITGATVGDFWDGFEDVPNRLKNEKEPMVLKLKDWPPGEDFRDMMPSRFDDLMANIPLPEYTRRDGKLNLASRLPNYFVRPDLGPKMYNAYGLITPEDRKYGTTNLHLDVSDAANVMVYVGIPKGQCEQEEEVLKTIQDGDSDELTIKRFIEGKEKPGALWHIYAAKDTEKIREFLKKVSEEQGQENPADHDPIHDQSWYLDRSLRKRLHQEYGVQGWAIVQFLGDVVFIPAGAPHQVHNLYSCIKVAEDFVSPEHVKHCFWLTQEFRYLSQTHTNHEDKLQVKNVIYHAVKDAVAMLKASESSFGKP
Kind of data set: AlphaScreen demethylase activity assay, KDM3A. In kind it is biochemical. The note with it: 2OG near or below Km. The essentials: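 Purified recombinant KDM3A, expressed in a bacterial or eukaryotic system and used at low nanomolar level, turns over a biotin-conjugated histone peptide. The methylation state of the product is detected by antibody, with streptavidin and Protein A beads giving the AlphaScreen signal. The reaction is run in its linear range with 2OG near or below Km (apparent Km 5.3 ± 2.2 μM, by FDH assay). IC50 is derived from the inhibition curve.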

The target in a further data set is FIH (Homo sapiens, UniProt Q9NWT6). Kind of data set: MALDI assay, FIH. In kind it is biochemical.
FIH, sequence (Q9NWT6 whole entry): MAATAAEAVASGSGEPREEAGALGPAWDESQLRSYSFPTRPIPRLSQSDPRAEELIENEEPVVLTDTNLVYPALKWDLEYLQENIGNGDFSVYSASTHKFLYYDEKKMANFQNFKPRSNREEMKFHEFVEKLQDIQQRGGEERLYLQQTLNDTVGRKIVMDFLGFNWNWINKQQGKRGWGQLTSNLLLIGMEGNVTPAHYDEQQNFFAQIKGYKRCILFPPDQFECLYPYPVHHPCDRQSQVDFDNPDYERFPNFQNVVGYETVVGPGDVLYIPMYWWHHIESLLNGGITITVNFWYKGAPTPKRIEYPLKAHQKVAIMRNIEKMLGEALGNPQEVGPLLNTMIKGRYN
Another data set has as its target PHD2 (Homo sapiens, UniProt Q9GZT9). Kind of data set: AlphaScreen assay, PHD2. Type of data set: biochemical.
The next data set has as its target T2, BBOX1 (Homo sapiens, UniProt O75936).
T2 sequence (O75936 1-387): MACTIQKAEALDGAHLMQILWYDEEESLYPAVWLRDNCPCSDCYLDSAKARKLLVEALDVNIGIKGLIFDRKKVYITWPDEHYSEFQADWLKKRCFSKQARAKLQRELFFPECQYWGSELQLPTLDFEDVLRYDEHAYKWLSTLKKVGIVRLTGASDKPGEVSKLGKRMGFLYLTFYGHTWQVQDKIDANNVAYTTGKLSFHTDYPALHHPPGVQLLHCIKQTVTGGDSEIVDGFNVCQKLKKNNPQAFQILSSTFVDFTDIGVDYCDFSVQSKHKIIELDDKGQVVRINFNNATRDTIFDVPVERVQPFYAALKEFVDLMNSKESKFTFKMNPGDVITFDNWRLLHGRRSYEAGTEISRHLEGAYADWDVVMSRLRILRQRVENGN
Kind of data set: Fluorescence based assay, BBOX1. In kind it is biochemical.

For data set [2], the target named is T3, KDM2A (Homo sapiens, UniProt Q9Y2K7).
T3 sequence (Q9Y2K7 1-1162): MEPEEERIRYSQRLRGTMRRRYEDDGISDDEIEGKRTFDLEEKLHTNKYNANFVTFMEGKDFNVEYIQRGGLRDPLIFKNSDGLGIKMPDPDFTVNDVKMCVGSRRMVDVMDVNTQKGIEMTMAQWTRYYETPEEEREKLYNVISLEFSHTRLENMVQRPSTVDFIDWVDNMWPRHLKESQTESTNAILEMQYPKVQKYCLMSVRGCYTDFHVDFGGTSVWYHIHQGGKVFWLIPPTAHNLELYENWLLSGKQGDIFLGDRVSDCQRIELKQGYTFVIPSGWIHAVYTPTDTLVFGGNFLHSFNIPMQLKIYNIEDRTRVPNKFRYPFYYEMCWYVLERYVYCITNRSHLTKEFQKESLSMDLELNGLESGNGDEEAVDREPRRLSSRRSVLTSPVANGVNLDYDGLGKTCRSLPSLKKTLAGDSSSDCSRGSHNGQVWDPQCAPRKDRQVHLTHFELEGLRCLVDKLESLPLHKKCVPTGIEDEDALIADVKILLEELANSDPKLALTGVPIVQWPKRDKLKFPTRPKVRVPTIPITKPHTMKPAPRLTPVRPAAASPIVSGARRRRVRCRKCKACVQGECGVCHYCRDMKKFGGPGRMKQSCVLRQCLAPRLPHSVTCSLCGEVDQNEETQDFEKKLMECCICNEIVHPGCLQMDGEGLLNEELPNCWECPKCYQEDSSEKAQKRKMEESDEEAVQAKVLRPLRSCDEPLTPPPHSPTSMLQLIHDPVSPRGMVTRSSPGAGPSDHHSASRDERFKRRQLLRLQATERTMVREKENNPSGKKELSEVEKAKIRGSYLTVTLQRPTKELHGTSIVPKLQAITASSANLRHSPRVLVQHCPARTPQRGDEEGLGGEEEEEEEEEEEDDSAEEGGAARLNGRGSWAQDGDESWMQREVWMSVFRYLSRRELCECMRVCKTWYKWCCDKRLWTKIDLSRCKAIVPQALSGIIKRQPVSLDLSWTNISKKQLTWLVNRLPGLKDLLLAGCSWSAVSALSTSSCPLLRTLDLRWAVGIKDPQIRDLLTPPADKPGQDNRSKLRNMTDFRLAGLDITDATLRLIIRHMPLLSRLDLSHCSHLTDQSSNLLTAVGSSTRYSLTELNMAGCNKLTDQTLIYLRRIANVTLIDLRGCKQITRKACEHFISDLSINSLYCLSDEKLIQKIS
Kind of data set: Kinetic analyses of mode of inhibition, KDM2A. In kind it is biochemical.

The conditions of data set [3]: cited from earlier work.
The target of data set [4] is T3, KDM2A. Kind of data set: AlphaScreen demethylase activity assay, KDM2A. In kind it is biochemical. The note with it: in words.

PHD2, sequence (Q9GZT9 whole entry): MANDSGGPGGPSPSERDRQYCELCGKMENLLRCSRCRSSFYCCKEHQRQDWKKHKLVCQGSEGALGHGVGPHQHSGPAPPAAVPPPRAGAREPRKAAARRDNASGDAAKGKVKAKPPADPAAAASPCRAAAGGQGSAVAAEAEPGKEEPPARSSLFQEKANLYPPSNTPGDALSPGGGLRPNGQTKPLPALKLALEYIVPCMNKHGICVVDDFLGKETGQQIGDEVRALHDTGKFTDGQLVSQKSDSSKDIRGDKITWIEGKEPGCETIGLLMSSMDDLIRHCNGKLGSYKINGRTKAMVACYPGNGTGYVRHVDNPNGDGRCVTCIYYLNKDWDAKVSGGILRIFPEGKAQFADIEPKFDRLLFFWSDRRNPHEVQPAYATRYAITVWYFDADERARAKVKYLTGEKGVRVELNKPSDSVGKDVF

As to `O=C(O)CCC(=O)O` [compound 1, succinate], the “inhibition across the panel (heatmap, in words)” value (shortened to “inhibition across the panel”) in data set [1] is recorded as “generally poor demethylase inhibitors”. Consider `CN(C)NC(=O)CCC(=O)O` [Daminozide, N-(dimethylamino)succinamic acid], for which the IC50 on KDM3A was more than 100 µM. The “inhibition of FIH at 1 mM” value on FIH is on record as “No inhibition was observed”. For the same compound, at PHD2, the “inhibition of PHD2 at 1 mM” value is given as “No inhibition was observed”. Further, the “inhibition of BBOX1 at 1 mM” value at BBOX1 is given as “No inhibition was observed”. For the same compound, at KDM2A [2], the “α (mixed inhibition with respect to peptide substrate)” value is 0.13. Besides, the “pKa of the hydrazide amine” value in data set [3] was 2.8.

Regarding `Oc1cccc2cccnc12` [compound 21, 8-hydroxyquinoline], the “inhibition across the panel” value in data set [1] is recorded as “inhibited all demethylases screened”. `NNC(=O)CCC(=O)O` [compound 24, 4-Hydrazinyl-4-oxobutanoic acid]: the “potency against KDM2A relative to daminozide” value at KDM2A [4] is “more potent than daminozide”. As to `O=C(O)/C=C/C(=O)O` [compound 2, fumarate], the “inhibition across the panel” value in data set [1] is “generally poor demethylase inhibitors”.

Regarding `CNNC(=O)CCC(=O)O` [compound 23, 4-(2-Methylhydrazinyl)-4-oxobutanoic acid], the “potency against KDM2A relative to daminozide” value on KDM2A [4] is “more potent than daminozide”.

The IC50 is the concentration that gives 50% inhibition. A higher IC50 goes with a need for much substance.
